From ChEMBL document CHEMBL4725305, “Optimizing the aryl-triazole of cjoc42 for enhanced gankyrin binding and anti-cancer activity” (Bioorg Med Chem Lett, 2020) come the findings set out here.

Assay [1] addresses T1, 26S proteasome non-ATPase regulatory subunit 10 (Homo sapiens) (UniProt O75832).
T1 sequence (whole entry): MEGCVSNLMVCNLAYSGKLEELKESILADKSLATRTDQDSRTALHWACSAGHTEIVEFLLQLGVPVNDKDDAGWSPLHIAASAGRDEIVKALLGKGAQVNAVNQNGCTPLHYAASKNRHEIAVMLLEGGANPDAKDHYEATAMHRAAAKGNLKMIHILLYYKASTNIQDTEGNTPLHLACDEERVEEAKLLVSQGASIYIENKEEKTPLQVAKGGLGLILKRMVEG
In words: Binding affinity to gankyrin (unknown origin) assessed as increase in melting temperature at 300 uM by thermal shift assay. The method in brief:
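Gankyrin (20 μM) incubated with test compound at 300 μM in protein thermal shift assay; denaturation temperature (T_m) measured and ΔT_m taken relative to protein without ligand. Vehicle control 5% DMSO; cjoc42 at 300 μM as reference control. Each compound tested in triplicate.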

In a further assay the test system is A549. Briefly: Cytotoxicity against human A549 cells assessed as reduction in cell viability incubated for 48 hrs by MTT assay. The format is functional, cell-based. To be noted: A549, 48 h. The method in brief: (§1)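 A549 and MDA-MB-231 cells incubated 24 h before drug addition, then exposed to compound for 48 h at 37 °C, 5% CO2; proliferation read by MTT assay and IC50 derived; tested up to 100 μM.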
(Formazan colour is commonly taken as a measure of viable cells.)

Assay [2] deals with T1, 26S proteasome non-ATPase regulatory subunit 10 (Homo sapiens). In words: Potency index, ratio of change in melting temperature of Cjoc42 to change in melting temperature of compound for binding affinity to gankyrin (unknown origin) assessed as increase in melting temperature at 300 uM by thermal shift assay. The method in brief: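 Gankyrin (20 μM) with compound at 300 μM in thermal shift assay, run in triplicate; ΔT_m of each compound compared with that of cjoc42 (300 μM) tested in parallel as positive control; 5% DMSO vehicle.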

Another assay deals with Hep3B. Briefly: Cytotoxicity against human Hep3B cells assessed as reduction in cell viability incubated for 72 hrs by MTT assay.
The next assay deals with HepG2. Briefly: Cytotoxicity against human HepG2 cells assessed as reduction in cell viability incubated for 72 hrs by MTT assay. The following applies: HepG2, 72 h. Format: functional, cell-based. In short, it runs like this: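 Hep3B and HepG2 cells incubated 24 h before drug addition, then exposed to compound for 72 h at 37 °C, 5% CO2; proliferation read by MTT assay and IC50 derived; tested up to 100 μM.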

The next assay relates to MDA-MB-231. Briefly: Cytotoxicity against human MDA-MB-231 cells assessed as reduction in cell viability incubated for 48 hrs by MTT assay. To be noted: MDA-MB-231, 48 h. The format is functional, cell-based. In short, it runs like this: as §1

Active and inactive are the calls of the source. The rule behind the calls is not given here.

`Cc1ccc(S(=O)(=O)OCCCc2cn(-c3ccccc3F)nn2)cc1`: the outcome in assay [1] was inactive.

Consider `Cc1ccc(S(=O)(=O)OCCCc2cn(-c3cccc(C(F)(F)F)c3)nn2)cc1`, for which the result in assay [1] was Active.

Regarding `Cc1ccc(S(=O)(=O)OCCCc2cn(-c3ccc(-c4ccccc4)cc3)nn2)cc1`, the outcome in assay [1] was inactive.

Broadly, the IC50 is the concentration at which inhibition is half-maximal. As to `Cc1ccc(S(=O)(=O)OCCCc2cn(-c3cccc(C#N)c3)nn2)cc1`, the half-maximal inhibitory concentration (IC50) is more than 100 µM in the assay with A549, 44.9 µM with Hep3B, more than 100 µM in the assay on HepG2 and more than 100 µM with MDA-MB-231. Also, the Ratio in assay [2] is 6. For the same compound, the outcome in assay [1] was Active.

Turning to `CCc1ccc(-n2cc(CCCOS(=O)(=O)c3ccc(C)cc3)nn2)cc1`, the outcome in assay [1] was inactive.

For the compound `Cc1ccc(S(=O)(=O)OCCCc2cn(-c3cccnc3)nn2)cc1`, the result in assay [1] was inactive.

Take `Cc1ccc(S(=O)(=O)OCCCc2cn(-c3nccs3)nn2)cc1`: the outcome in assay [1] was inactive.

In the case of `COc1ccc(-n2cc(CCCOS(=O)(=O)c3ccc(C)cc3)nn2)cc1`, the IC50 in the assay on A549 was 74.6 µM; in the assay with Hep3B it was more than 100 µM; in the assay with HepG2 it was more than 100 µM; in the assay on MDA-MB-231, 72.8 µM. In assay [1], the result was Active.

Consider `COc1ccc(-n2cc(CCCOS(=O)(=O)c3ccc(-c4ccccc4)cc3)nn2)cc1`, for which the outcome in assay [1] was inactive.

`Cc1ccc(S(=O)(=O)OCCCc2cn(-c3ccccc3C)nn2)cc1`: the outcome in assay [1] was Active.

Regarding `Cc1ccc(S(=O)(=O)OCCCc2cn(-c3ccncc3)nn2)cc1`, in assay [1], the result was inactive.

As to `Cc1ccc(-n2cc(CCCOS(=O)(=O)c3ccc(C)cc3)nn2)cc1`, the concentration for half-maximal inhibition (IC50) in the assay on A549 is 79.9 µM; in the assay with Hep3B, more than 100 µM; in the assay with HepG2, more than 100 µM; in the assay with MDA-MB-231 it was 36.6 µM. Moreover, the Ratio in assay [2] was 3. Besides, the outcome in assay [1] was Active.

For `CCc1cccc(-n2cc(CCCOS(=O)(=O)c3ccc(C)cc3)nn2)c1`, the outcome in assay [1] was Active.

As to `COc1cccc(-n2cc(CCCOS(=O)(=O)c3ccc(C)cc3)nn2)c1`, in assay [1], the outcome was Active.

As to `COC(=O)c1ccc(-n2cc(CCCOS(=O)(=O)c3ccc(-c4ccccc4)cc3)nn2)cc1`, in the assay on Hep3B, the IC50 was determined as 26 µM.

Take `Cc1ccc(S(=O)(=O)OCCCc2cn(-c3ccc(C(C)C)cc3)nn2)cc1`: the result in assay [1] was inactive.

With `Cc1ccc(S(=O)(=O)OCCCc2cn(-c3ccccn3)nn2)cc1`, in assay [1], the outcome was inactive.

With `Cc1ccc(S(=O)(=O)OCCCc2cn(-c3ccccc3-c3ccccc3)nn2)cc1`, the outcome in assay [1] was Active.

With `CCc1ccccc1-n1cc(CCCOS(=O)(=O)c2ccc(C)cc2)nn1`, in assay [1], the outcome was inactive.

`Cc1ccc(S(=O)(=O)OCCCc2cn(-c3ccc(I)cc3)nn2)cc1`: the outcome in assay [1] was inactive.

For `Cc1ccc(S(=O)(=O)OCCCc2cn(-c3ccc(F)cc3)nn2)cc1`, in assay [1], the outcome was inactive.

On to `Cc1ccc(S(=O)(=O)OCCCc2cn(-c3ccccc3C(F)(F)F)nn2)cc1`, for which the outcome in assay [1] was Active.

Turning to `Cc1ccc(S(=O)(=O)OCCCc2cn(-c3ccccc3C#N)nn2)cc1`, the result in assay [1] was inactive.

As to `Cc1ccc(S(=O)(=O)OCCCc2cn(-c3cccc(Br)c3)nn2)cc1`, the outcome in assay [1] was Active.

For the compound `N#Cc1cccc(-n2cc(CCCOS(=O)(=O)c3ccc(-c4ccccc4)cc3)nn2)c1`, in assay [1], the outcome was inactive.

In the case of `Cc1ccc(S(=O)(=O)OCCCc2cn(-c3ccc(C(F)(F)F)cc3)nn2)cc1`, the IC50 in the assay with A549 is more than 100 µM; in the assay on Hep3B, 42.7 µM; in the assay with HepG2, 42.6 µM; in the assay on MDA-MB-231, more than 100 µM. Besides, in assay [1], the outcome was Active.

`Cc1ccc(S(=O)(=O)OCCCc2cn(-c3ccc(C#N)cc3)nn2)cc1`: the result in assay [1] was inactive.

Take `Cc1ccc(S(=O)(=O)OCCCc2cn(-c3ccc(Br)cc3)nn2)cc1`: the result in assay [1] was Active.

Consider `Cc1ccc(S(=O)(=O)OCCCc2cn(-c3cccc(F)c3)nn2)cc1`, for which the IC50 in the assay with A549 is more than 100 µM; in the assay on Hep3B, 82.1 µM; in the assay with HepG2 it was 61.8 µM; in the assay with MDA-MB-231, more than 100 µM. Besides, the Ratio in assay [2] came to 5. For the same compound, the result in assay [1] was Active.

On to `Cc1ccc(S(=O)(=O)OCCCc2cn(-c3cccc(C)c3)nn2)cc1`, for which, in assay [1], the result was Active.

For the compound `COC(=O)c1ccc(-n2cc(CCCOS(=O)(=O)c3ccc(C)cc3)nn2)cc1`, the IC50 in the assay on A549, in the assay on Hep3B, in the assay with HepG2 and in the assay on MDA-MB-231 was more than 100 µM in each case.

For the compound `COc1ccccc1-n1cc(CCCOS(=O)(=O)c2ccc(C)cc2)nn1`, the outcome in assay [1] was Active.

On to `N#Cc1cccc(-n2cc(CCCOS(=O)(=O)c3ccc(I)cc3)nn2)c1`, for which, in assay [1], the outcome was inactive.

For the compound `COC(=O)c1ccccc1-n1cc(CCCOS(=O)(=O)c2ccc(C)cc2)nn1`, in assay [1], the result was inactive.

As to `COc1ccc(-n2cc(CCCOS(=O)(=O)c3ccc(I)cc3)nn2)cc1`, the result in assay [1] was inactive.

Turning to `Cc1ccc(S(=O)(=O)OCCCc2cn(-c3ccc(Cl)cc3)nn2)cc1`, the outcome in assay [1] was Active.
